Bioassay records: PubChem, several laboratories
Shown are actives, neighbours in structure and some others; about 9.6% of the full set was active somewhere.
PMI act: phosphomannose isomerase (human) activation | P34949 | AID 1214 | activation factor at 20 µM | hit rate 0.005% among 190,000 | purified human PMI, coupled resazurin fluorescence, 20 min; hits give high values; 1 = vehicle control, 0 substrate-free wells;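 active means activation factor of 2 or more at 20 µM, relative to plate controls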
Target sequence (P34949 whole entry, looked up): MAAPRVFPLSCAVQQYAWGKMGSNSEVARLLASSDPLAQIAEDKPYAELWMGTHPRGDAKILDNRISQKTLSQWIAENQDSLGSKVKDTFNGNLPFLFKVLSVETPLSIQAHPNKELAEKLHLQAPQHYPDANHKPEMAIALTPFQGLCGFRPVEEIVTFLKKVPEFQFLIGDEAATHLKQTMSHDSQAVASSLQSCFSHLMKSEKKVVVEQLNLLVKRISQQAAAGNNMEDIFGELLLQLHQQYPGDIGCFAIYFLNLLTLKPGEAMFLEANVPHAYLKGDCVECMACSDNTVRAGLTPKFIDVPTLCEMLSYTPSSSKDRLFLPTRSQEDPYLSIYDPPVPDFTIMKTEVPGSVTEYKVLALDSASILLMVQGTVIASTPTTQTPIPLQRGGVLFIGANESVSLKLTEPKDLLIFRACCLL
PTEN del growth: growth suppressors of cells with PTEN tumor suppressor deletion | HCT116 PTEN-null viability, CellTiter-Glo, 60 h; hits give low values | viability, % at 10 µM | AID 827 | hit rate 1.2% among 140,000;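 active means viability at or below a set limit, 4 SD under the median of all tested compounds, cut at about 3.7% in these data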;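 further: PTEN knockout HCT116 line with beta catenin targeted HCT116 as companion control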
bCat KO growth: beta-catenin-lacking colon tumor cell growth suppression. viability, % at 10 µM. AID 818. hit rate 1.5% among 140,000. HCT116 beta-catenin knockout viability, CellTiter-Glo, 60 h; hits give low values;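 active means viability at or under a set limit, the compound median less 4 SD, cut at about 6% in these data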
L major viab: inhibitors of Leishmania major promastigote growth; Leishmania major promastigotes, resazurin fluorescence viability; inhibition, % at 10 µM; hit rate 9% among 200,000; AID 1063; in the data active means inhibition above about 50%;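 further: promastigotes grown with compound for 44 hours at 28 °C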
PMI act satM6P: increases human PMI activity with near-saturating mannose 6-phosphate; coupled PMI enzyme assay, resazurin fluorescence, 20 min; hits give high values; 1 = untreated enzyme, 0 = substrate-free blank; activation factor at 20 µM; hit rate 0.34% among 190,000; AID 1216;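 active means activation factor of 2 or more at 20 µM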
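Technique: Diaphorase-driven resazurin-to-resorufin fluorescence, excitation 544, emission 590 nm | Assay system: Human PMI in coupled enzyme assay | Times: Enzyme reaction with compound 20 min at room temperature | Medium: HEPES-buffered pH 7.4 with magnesium and detergent | Reagent: Mannose-6-phosphate 1.0 mM (near-saturating) plus 0.22 mM NADP+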
A number is an active result; . = inactive; / = no result shown.

SMILES	PMI act	PTEN del growth	bCat KO growth	L major viab	PMI act satM6P
C=CCN(C(=O)CSc1nc2[nH]ncc2c(=O)n1-c1ccccc1OC)c1ccccc1	.	.	.	.	.
CCc1ccc(OCCNC(=O)c2ccccc2SCc2ccccc2)cc1	.	.	.	.	.
Oc1ccc(NCc2cccc(OCc3ccc(F)cc3)c2)cc1	.	/	/	.	.
Cc1ccccc1-n1c(SCc2csc(Nc3ccccc3)n2)nnc1-c1cccnc1	.	.	.	65	.
C/C=C/C(=O)N(CC)c1ccccc1C	.	/	/	/	.
CCOc1ccc(CN2CCN(Cc3[nH]c4ccc(OC)cc4c3C)CC2CCO)cc1 (stereo unspecified)	/	/	/	57	/
CC(=O)c1ccc(N2CCN(C(=O)Nc3ccc(F)cc3)CC2)cc1	.	/	/	.	.
Cc1occc1-c1nnc(-c2cc([N+](=O)[O-])cc([N+](=O)[O-])c2)o1	.	/	/	82	.
Cc1cc(C)c2cc3c(N)c(C(=O)N4CCOCC4)sc3nc2c1	.	/	/	.	.
COc1cccc(OCC(O)CN2CCC(C)CC2)c1 (stereo unspecified)	.	/	.	71	.
COc1ccccc1CN(C(=O)CCl)C(C(=O)NC1CCCCC1)c1ccncc1 (stereo unspecified)	.	.	.	61	.
Cc1nc2ccccc2n1C1CC(=O)N(Cc2ccccc2)C1=O (stereo unspecified)	.	.	.	.	.
Cc1ccc(N(CC(O)Cn2nc(C)cc2C)S(=O)(=O)c2ccc3ccccc3c2)cc1 (stereo unspecified)	.	.	.	76	.
CN1CCCN(Cc2nc(-c3cccc(C(F)(F)F)c3)no2)CC1	.	/	/	99	.
COC(=O)c1ccc(NC(=O)CSC2=Nc3ccccc3C3CC=NN23)cc1 (stereo unspecified)	.	.	.	55	.
Cn1c(C(=O)NCCCN2CCN(c3ccccc3F)CC2)cc2c(=O)n(C)c3ccccc3c21	.	.	1.7	.	.
CC(NC(=O)CCc1nnc(-c2ccccc2)o1)c1ccccc1 (stereo unspecified)	.	/	/	.	.
Cc1cccc(C(=O)Oc2ccccc2/C=N/Nc2ccc([N+](=O)[O-])cc2)c1	.	.	.	98.1	.
O=C(C[n+]1cc(-c2ccc(F)cc2)n2c1CCC2)N1c2ccccc2Sc2ccccc21	.	.	.	91	.
Cn1c(-c2ccc(F)cc2)cnc1NCc1ccccc1	.	.	.	.	.
CC1=CN2C(=N)/C(=C/c3cn(CCCOc4ccccc4C)c4ccccc34)C(=O)N=C2S1	.	.	.	.	.
Cc1ccc(CNC(=O)C2CCN(S(=O)(=O)c3c(C)noc3C)CC2)cc1	.	.	.	99	.
COc1ccc(CNC(=O)c2c(F)c(F)c(F)c(F)c2F)cc1	.	.	.	53	.
Cc1ccc(Cn2cc(S(=O)(=O)c3ccc(C(C)C)cc3)c(=O)c3cc4c(cc32)OCO4)cc1	.	.	.	65	.
O=C(/C=C/c1ccc(O)cc1)c1ccc(O)cc1O	.	.	.	85	.
SMILES	PMI act	PTEN del growth	bCat KO growth	L major viab	PMI act satM6P
COc1ccc(-c2[nH]c(-c3ccc(F)cc3)nc2SCC(=O)NC2CCCC2)cc1	.	.	.	77	.
Nn1c(=O)[nH]c2ccccc2c1=O	.	/	/	.	.
Cc1cc(Nc2ccccc2O)c2ccccc2n1	/	/	/	.	/
COc1ccccc1NS(=O)(=O)c1cc(NC(=O)/C=C/c2cccs2)ccc1N1CCOCC1	.	.	.	99	.
CC(C)C(=O)Nc1cccc(NC(=S)NC(=O)c2ccccc2Cl)c1	.	.	.	.	.
O=C(/C=C/c1ccccc1)NC(NC(=S)Nc1cc(Cl)ccc1Cl)C(Cl)(Cl)Cl (stereo unspecified)	.	.	.	99.3	.
Cc1ccccc1/C=N/NC(=O)Cn1cnc([N+](=O)[O-])n1	.	.	.	.	.
Cc1noc(C)c1COC(=O)[C@@H](NC(=O)c1ccccc1)C(C)C	.	/	/	.	.
Cc1ccnc(NS(=O)(=O)c2ccc(NC(=O)c3ccc(S(=O)(=O)N4CC(C)OC(C)C4)cc3)cc2)n1 (stereo unspecified)	.	.	.	.	.
COc1ccc(-c2nc(-c3ccccc3)nc(N3CCN(C)CC3)c2C#N)cc1	.	.	.	.	.
CCn1c(SCC(=O)NCc2ccccc2)nnc1-c1cccnc1	.	/	/	.	.
Cc1cccc(S(=O)(=O)c2c(N)n(-c3ccccc3)c3nc4ccccc4nc23)c1	.	.	.	.	.
CN(Cc1nc(-c2cccs2)no1)CC1(N2CCOCC2)CCCCC1	.	/	/	.	.
Cn1c(C(=O)NCCCN2CCOCC2)cc2c(=O)n(C)c3ccccc3c21	.	.	.	.	.
COCCOC(=O)C1=C(C)NC2=C(C(=O)CCC2)C1c1cc2c(cc1Br)OCO2 (stereo unspecified)	.	.	.	.	.
CC(=O)OCCCNc1cc(Sc2ccc(Cl)cc2)c2nonc2c1[N+](=O)[O-]	.	1.6	1.5	.	.
O=C(CSc1n[nH]c(-c2ccccc2)n1)Nc1ccc(Br)cn1	.	.	.	54	.
CS(=O)(=O)N(CC(=O)Nc1cccnc1)c1ccc2c(c1)OCO2	.	.	.	.	.
Cc1ccc(C(C)C)cc1OCCCCN1CCCC1	.	.	.	99	.
COc1ccc(NC(=O)CC(Cc2ccccc2)C(=O)O)cc1 (stereo unspecified)	.	.	.	.	.
CCSc1nc(-c2ccc(OC)cc2)n(-c2nc3ccccc3s2)n1	.	.	.	.	.
O=C1C2CCCCC2C(=O)N1Cc1ccccc1 (stereo unspecified)	.	/	/	.	.
C/C(=C1/SC(N2CCCC2)=NC1=O)c1ccc(Br)cc1	.	.	.	.	.
COc1ccc2c(=O)c3c(=O)n(Cc4ccco4)c(-c4cc(OC)c(OC)c(OC)c4)nc3oc2c1	.	.	.	67	.
CCOc1ccc(S(=O)(=O)N/N=C(\C)C2CCCCC2)cc1	.	.	.	55	.
SMILES	PMI act	PTEN del growth	bCat KO growth	L major viab	PMI act satM6P
CCOC1(OCC)N=C(N)C2(C#N)C(c3cccc(C)c3)C12C#N (stereo unspecified)	.	.	.	.	.
COc1ccc(OCCCn2cc(/C=C3/C(=N)N4C=C(C)SC4=NC3=O)c3ccccc32)cc1	.	.	.	87	.
O=[N+]([O-])c1ccccc1OCCOCCOc1cccc2cccnc12	.	.	.	.	.
N#Cc1c(N)oc(-c2ccc3c(c2)OCO3)c1-c1ccc2c(c1)OCO2	.	.	.	.	.
CCOc1ccccc1Nc1nnc(SC(C)C(=O)Nc2nc(-c3ccccc3)cs2)s1 (stereo unspecified)	.	.	.	.	.
O=C1/C(=C\c2cccnc2)CCc2ccccc21	.	.	.	100.3	.
COc1cc(C(=O)OCC(=O)c2c[nH]c3ccccc23)ccc1OCC(=O)N1CCOCC1	.	.	.	.	.
Cc1ccc(SCC(=O)NC(=O)c2ccc(S(=O)(=O)N(C)C)cc2)cc1C	.	.	.	.	.
Cc1cc(C)n2nc(/C(C#N)=C/c3ccccn3)c(C#N)c2n1	.	/	/	97	.
COc1cc(C)c(C)cc1S(=O)(=O)N1CCN(Cc2ccc3c(c2)OCO3)CC1	.	.	.	60	.
